Experimental data as given in ChEMBL document CHEMBL4049419, “Structure-Based Discovery of New Antagonist and Biased Agonist Chemotypes for the Kappa Opioid Receptor” (J Med Chem, 2017).
Activity calls are given as the source filed them. The calls are words filed in the database; no cut-off is given here.

Experiments:
[1] = biological target: T1, Kappa-type opioid receptor (Homo sapiens, UniProt P41145); assay: Displacement of 3H-U69593 from human KOR expressed in HEK293 cells at 50 uM after 90 mins by micro beta scintillation counting analysis; format: cell-based
Method in brief: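 Primary screen of 3H-U69593 binding at cloned human KOR in HEK293 cells, using a single compound concentration of 50 µM tested in quadruplicate. Percent inhibition of radioligand binding is reported.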

[2] = biological target: T1, Kappa-type opioid receptor; assay: Displacement of 3H-U69593 from human KOR expressed in HEK293 cells after 90 mins by micro beta scintillation counting analysis; format: cell-based
Method in brief: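 Competition binding with 3H-U69593 at cloned human KOR expressed in HEK293 cells. Ki was derived from the curves; normalized data from three independent assays were pooled, mean ± SEM.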

Homo sapiens [3] = organism: Homo sapiens; assay: Ratio of Ki for KOR H291A mutant (unknown origin) to Ki for human KOR expressed in HEK293 cells; format: cell-based
Homo sapiens [4] = organism: Homo sapiens; assay: Ratio of Ki for KOR I294A mutant (unknown origin) to Ki for human KOR expressed in HEK293 cells; format: cell-based
Homo sapiens [5] = organism: Homo sapiens; assay: Ratio of Ki for KOR M142A mutant (unknown origin) to Ki for human KOR expressed in HEK293 cells; format: cell-based
[6] = biological target: T1, Kappa-type opioid receptor; assay: Agonist activity at human KOR expressed in HEK293T cells coexpressing Gi assessed as Gi-mediated inhibition of cAMP production at 10 uM incubated for 15 mins followed by Gs activator isoproterenol addition measured after 15 mins by luciferase reporter gene assay relative to Sal-A; format: functional, cell-based; conditions: HEK-293T
Method in brief: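 HEK293T cells co-transfected with human KOR and a split-luciferase GloSensor cAMP biosensor, plated overnight at 15,000 cells/well in DMEM + 1% dialyzed FBS. Loaded 1 h with 20 mM HEPES/1× HBSS pH 7.4 containing 4 mM luciferin. Drug added for 15 min, then isoproterenol (200 nM final, Gs activation via endogenous β2 receptors); luminescence read 15 min later.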

[7] = test system: Kappa-type opioid receptor (Homo sapiens), P41145 [M142A]; assay: Displacement of 3H-U69593 from KOR M142A mutant (unknown origin)
Method in brief: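 Single-point KOR mutants were retested alongside wild-type receptor in ³H-U69593 competition binding. 12-point concentration-response from 100 µM to 10 nM, run in triplicate; Ki derived.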

[8] = biological target: T1, Kappa-type opioid receptor; assay: Antagonist activity at KOR (unknown origin) expressed in HTLA cells assessed as inhibition of Sal A-induced beta-arrestin recruitment preincubated for overnight followed by Sal-A addition at 30 mins post compound treatment measured after 20 mins by Bright-Glo luminescence assay; format: cell-based
Method in brief: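 HTLA cells transfected overnight, plated at 15,000 cells/well in DMEM with 1% dialyzed FBS on poly-L-Lys, rested ≥6 h. Test compounds added, then Sal A 30 nM 30 min later; overnight incubation. BrightGlo reagent 20 min at room temperature in the dark; luminescence read. Normalized data, mean ± SEM from at least 4 measurements.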

[9] = biological target: T1, Kappa-type opioid receptor; assay: Antagonist activity at human KOR expressed in HEK293T cells coexpressing Gi assessed as Gi-mediated inhibition of cAMP production incubated for 15 mins followed by Gs activator isoproterenol addition measured after 15 mins by luciferase reporter gene assay; format: functional, cell-based; conditions: HEK-293T
Method in brief: (§1)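 HEK293T cells co-transfected with human KOR and GloSensor split-luciferase cAMP biosensor, plated 15,000 cells/well overnight. Loaded 1 h with 4 mM luciferin in 20 mM HEPES/HBSS pH 7.4. Compounds preincubated 15 min, Sal A 20 nM added for 15 min, then isoproterenol (200 nM final) to drive Gs; luminescence read 15 min later. Sal A shifts analysed by Schild analysis to give KB.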

[10] = biological target: T1, Kappa-type opioid receptor; assay: Antagonist activity at human KOR expressed in HEK293T cells coexpressing Gi assessed as inhibition of Sal A-induced Gi-mediated reduction of cAMP production incubated for 15 mins followed by Sal A addition for 15 mins and susequent addition of Gs activator isoproterenol measured after 15 mins by luciferase reporter gene assay; format: functional, cell-based; method in brief: as §1

T1 sequence (P41145 whole entry): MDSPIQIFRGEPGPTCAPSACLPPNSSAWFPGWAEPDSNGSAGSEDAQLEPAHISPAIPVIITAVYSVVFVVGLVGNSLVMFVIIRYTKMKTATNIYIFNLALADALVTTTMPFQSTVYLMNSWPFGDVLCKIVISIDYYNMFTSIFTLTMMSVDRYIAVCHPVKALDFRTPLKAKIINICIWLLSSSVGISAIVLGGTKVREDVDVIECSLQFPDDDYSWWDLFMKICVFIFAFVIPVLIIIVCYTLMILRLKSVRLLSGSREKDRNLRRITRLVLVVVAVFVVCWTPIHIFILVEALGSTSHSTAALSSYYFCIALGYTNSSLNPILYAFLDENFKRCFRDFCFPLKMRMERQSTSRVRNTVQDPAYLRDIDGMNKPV
Chain of Kappa-type opioid receptor (Homo sapiens), P41145 [M142A] (P41145 whole entry M142A): as the sequence (P41145 whole entry) above, with M142A counted along it

Structure (SMILES) | inhibition [1] [%] | Ki ([2]; read-out: Ki) [nM] | further results
CCN(Cc1csc(C)n1)C(C)c1cccc(O)c1 (centres undefined) | 74 | 630 | Ki ([2]; read-out: pKi (converted)): 562 nM; Ratio Ki (Homo sapiens [3]): > 10; Ratio Ki (Homo sapiens [4]): > 10
Cc1cccc(C(O)CNC(C)Cn2cc(Br)cn2)c1 (centres undefined) | 49.8 | 6400 | –
COc1ccc(CNCC(O)c2cccc(O)c2)cc1Br (centres undefined) | 98.2 | 230 | Ratio Ki (Homo sapiens [5]): 10; Ratio Ki (Homo sapiens [3]): > 10; Ratio Ki (Homo sapiens [4]): > 10
Cc1cc(S(=O)(=O)NCC(=O)NC2CCC2NC(C)C)ccc1F (centres undefined) | 49.1 | 6200 | –
COC(=O)[C@@H]1C[C@H](OC(C)=O)C(=O)[C@H]2[C@@]1(C)CC[C@H]1C(=O)O[C@H](c3ccoc3)C[C@]21C | – | – | Ratio Ki (Homo sapiens [5]): 10
Cc1nc(O)cc(C2CCN(Cc3ccc(C4CCCC4)s3)CC2)n1 | 73.7 | 8100 | –
CC(CCc1ccc(O)cc1)NCCc1ccccc1 (centres undefined) | 70.2 | 6600 | –
NC(=O)c1cc(S(=O)(=O)NC2CCN(Cc3ccccc3)CC2)cs1 | 47.3 | 9800 | –
c1ccc(CN2CCC(Nc3nc4ccccc4o3)C2)cc1 (centres undefined) | 77.5 | 2600 | inhibition [6]: 40 to 60%
Cc1ccc(C(CNC(=O)c2oc3ccccc3c2C)N2CCCC2)o1 (centres undefined) | 69.1 | 380 | inhibition [7]: Active; Ki ([2]; read-out: pKi (converted)): 363 nM; inhibition [6]: 40 to 60%
COc1ccc2oc(C(=O)NCC(c3ccco3)N3CCCC3)c(C)c2c1 (centres undefined) | 74 | 720 | –
NC1CCc2cc(O)ccc2C1 (centres undefined) | 48.6 | 8300 | –
CN(Cc1ccccc1NC(=O)NCc1ccoc1)C1CCCCC1 | 76.5 | 2300 | –
Cc1ccc(-c2ccccc2CN2CC3CNCC3C2)o1 (centres undefined) | 60.7 | 3000 | –
Oc1ccc(CCC2CCCCN2Cc2ccc(Cl)o2)cc1 (centres undefined) | 95.3 | 500 | –
Cc1ccc(C(CNC(=O)c2oc3ccc(F)cc3c2C)N2CCCC2)o1 (centres undefined) | 75.8 | 660 | inhibition [7]: Active; Ki ([2]; read-out: pKi (converted)): 646 nM; inhibition [6]: 40 to 60%
Oc1cccc(CNCc2cc3ccccc3[nH]2)c1 | 82.4 | 710 | Ki ([2]; read-out: pKi (converted)): 676 nM
O=C(NC[C@@H](c1ccco1)N1CCCC1)c1cc2ccccc2o1 | 64 | 950 | Ki ([2]; read-out: pKi (converted)): 912 nM
Cc1c(C(=O)NCC(c2ccco2)N2CCCC2)oc2ccc(Cl)cc12 (centres undefined) | 86.5 | 520 | inhibition [7]: Active; inhibition [6]: 40 to 60%
CSc1ccc(CN(CCO)Cc2ccc(-c3ccn[nH]3)s2)cc1 | 53 | 3000 | –
Cc1ncsc1CN1CCCCC1CCc1cccc(O)c1 (centres undefined) | 96.9 | 350 | –
Oc1cccc(C(O)CNCc2c(Cl)cccc2Cl)c1 (centres undefined) | 80.1 | 2600 | –
Oc1cccc(C(O)CNCc2ccc(Cl)cc2Cl)c1 (centres undefined) | 97.9 | 90 | Ratio Ki (Homo sapiens [5]): 10; Ki ([2]; read-out: pKi (converted)): 83.2 nM; Ratio Ki (Homo sapiens [3]): > 10; Ratio Ki (Homo sapiens [4]): > 10; IC50 [8]: 1100 nM; Ki [8]: 230 nM; inhibition [8]: Dose-dependent effect; Kb [9]: 170 nM; inhibition ([10]; HEK-293T): Dose-dependent effect; Kb ([10]; read-out: pA2 (converted)): 166 nM
Cc1cc2oc(C(=O)NCC(c3ccco3)N3CCCC3)c(C)c2cc1C (centres undefined) | 77.5 | 1100 | –
